Screening data deposited in PubChem by several laboratories.
D1 allo mod: D1 CRE-luciferase signal change, two-sided – cell-based, HEK293 D1, dopamine EC30, D1 allosteric modulator project, primary screen; D(1A) dopamine receptor (Homo sapiens), P21728; dopamine EC30 potentiation; actives deviate in either direction; B-score at 10 µM; 58,000 tested, 5.9% active; AID 641, 2007;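 active means luminescence count or its row- and column-corrected plate score outside the 99.7% band of the plate's sample wells, on either side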
Calb biofilm kill: clotrimazole potentiators killing Candida biofilms, primary screen, with clotrimazole, Alamar Blue | C. albicans biofilm + clotrimazole | 85,000 tested, 0.14% active | inhibition, % at 6 µM;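 active means inhibition above 20%; inactive means inhibition below 20%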;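 further: preformed 24 hr biofilms exposed to compound for 48 hr; 0% = biofilm without compound and 100% = blank killed by clotrimazole plus chlorhexidine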
MMP-13 inhibitor: human MMP13 inhibitors, primary screen, biochemical, FRET peptide cleavage | inhibition, % at 4 µM | 65,000 tested, 0.07% active | Collagenase 3 (Homo sapiens), P45452 | MMP-13 fTHP FRET cleavage, Mca fluorescence;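 active means inhibition above the mean of compound-free control plate wells plus 3 SD, cut at about 14% in these data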;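 further: 0% = DMSO wells and 100% = wells with reference MMP-13 inhibitor after basal subtraction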
hDAT+cocaine: changed hDAT dopamine uptake under cocaine IC80, either direction, primary screen, cocaine antagonist project, cell-based, LLC-PK1 hDAT, [14C]-dopamine uptake, MLSMR; Sodium-dependent dopamine transporter (Homo sapiens), Q01959; LLC-PK1 hDAT cells, [14C]-dopamine uptake with cocaine IC80; actives deviate in either direction; B-score at 10 µM; 110,000 tested, 1.3% active;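 active means Z score or B-score, a plate-position-corrected score, falls beyond the plate's 99.7% confidence bounds, in either direction; inactive means both scores lie inside the 99.7% bounds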;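 further: scored against the spread of the other compound wells on the same plate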
Target sequence (Q01959 whole entry, looked up): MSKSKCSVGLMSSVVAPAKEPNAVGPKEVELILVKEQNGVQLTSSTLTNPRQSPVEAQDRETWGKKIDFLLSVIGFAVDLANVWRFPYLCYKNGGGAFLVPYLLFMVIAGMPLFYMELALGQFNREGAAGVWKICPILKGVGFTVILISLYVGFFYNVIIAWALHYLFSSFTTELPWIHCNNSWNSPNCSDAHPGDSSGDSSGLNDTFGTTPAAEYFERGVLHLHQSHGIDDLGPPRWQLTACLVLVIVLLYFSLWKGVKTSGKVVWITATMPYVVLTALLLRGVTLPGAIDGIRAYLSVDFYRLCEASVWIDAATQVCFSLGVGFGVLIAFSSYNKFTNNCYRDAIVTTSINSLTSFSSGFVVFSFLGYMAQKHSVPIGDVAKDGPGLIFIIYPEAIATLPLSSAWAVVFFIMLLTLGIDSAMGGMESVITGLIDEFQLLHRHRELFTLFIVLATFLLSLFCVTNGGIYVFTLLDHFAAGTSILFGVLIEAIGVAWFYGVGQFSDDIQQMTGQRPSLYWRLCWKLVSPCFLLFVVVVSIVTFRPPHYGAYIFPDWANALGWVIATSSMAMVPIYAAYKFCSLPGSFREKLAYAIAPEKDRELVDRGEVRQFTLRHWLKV
AP complement: alternative complement pathway inhibitors, primary screen, biochemical, ELISA, human serum, orthogonally pooled compounds | inhibition, % at 5 µM | 62,000 tested, 0.08% active | AID 1235, 2008 | LPS-coated ELISA, C3 deposition; tested in compound mixtures;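 active means inhibition above 30% in each of the two pooled mixtures holding the compound, so the lower value exceeds 30%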;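 further: 0% = serum in Mg-EGTA without compound and 100% = EDTA serum blank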
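Medium: diluted human serum in Mg2+-EGTA GVB++. Assay system: human serum complement alternative pathway, C3 deposition onto LPS. Also added: Plate-bound LPS. Technique: Anti-C3 ELISA, OD 450 nm. Measure: percent inhibition. Incubation: 1 h at 37 °C. Dosing: 5 µM each compound, pools of ten, 50 µM per pool.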
D1 mod confirm: D1 receptor positive allosteric modulators, retest, confirmation, cell-based, HEK293 D1, CRE-luciferase, duplicate | shares compounds with D1 allo mod | dopamine EC30 potentiation; hits give high values | luminescence at 10 µM | 2,200 tested, 88% active | AID 642, 2007;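 active means luminescence in either of two replicates above the same-plate mean plus 3 SD of the low-dose dopamine control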
D1 ag no DA: D1 receptor agonism without dopamine, confirmation, mechanism study for D1 allosteric modulator project, cell-based, HEK293 D1, CRE-luciferase, secondary assay 1. shares compounds with D1 allo mod. luminescence, no dopamine; hits give high values. luminescence at 10 µM. 1,900 tested, 0.8% active. AID 646, 2007; in the data active means luminescence above about 3900
Isoprot counter: alters isoproterenol CRE-luciferase response in HEK293 cells; luminescence at 10 µM; HEK293 D1 CRE-luciferase, isoproterenol EC30 counter-screen; hits give high values; 2,200 tested, 63% active; shares compounds with D1 allo mod;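 active means luminescence in either replicate above plate mean of wells with a partly effective reference agonist dose plus 3 SD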;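 further: isoproterenol raises cAMP through native beta-adrenoceptor Gs so signal bypasses D1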
An asterisk follows results filed as active; . = no result given. Only a selection was taken, and hits are over-represented in it overall.

SMILES | D1 allo mod | Calb biofilm kill | MMP-13 inhibitor | hDAT+cocaine | AP complement | D1 mod confirm | D1 ag no DA | Isoprot counter
NC(=O)CSc1nnc(-c2ccc(S(=O)(=O)N3CCCC3)cc2)n1Cc1ccco1 | 0.647 | 7.1 | 5.2 | 0.0907 | -5.2 | . | . | .
C=CCOC(=O)C1=C[C@@H](c2ccc(C(F)(F)F)cc2)[C@H](CCCO)[C@@H](OCC)O1 | . | . | . | -0.859 | . | . | . | .
COc1ccc(-n2c(Cc3cccn3C)nnc2SCC(=O)Nc2ccc(C)cc2C)cc1 | 17* | -2.1 | 5.6 | -0.614 | 19.6 | 4936 | 1328 | 2312
COc1ccc([C@H]2C=C3CN(C(=O)OC(C)(C)C)S(=O)(=O)[C@H]3C[C@H]2OC(=O)c2cccs2)cc1 | . | . | . | 0.406 | . | . | . | .
CCOC(=O)C1CCN(CC(=O)Nc2c(C(=O)OC)[nH]c3cccc(Cl)c23)CC1 | 3.73* | 4.6 | -5.1 | 0.31 | 2.6 | 9896* | 1640 | 3104*
CC1(C)OC(=O)C(=CNc2ccccc2F)C(=O)O1 | 5.72* | 0.9 | 1.6 | . | -1.2 | 9180* | 1436 | 3276*
Cc1cc(=O)c2n(Cc3ccc(Cl)cc3)nc[n+]2[nH]1 | 4.72* | 3.9 | 9.3 | 0.91 | -1.5 | 8876* | 1700 | 2852
CCC(NC(C)C)C(O)c1ccc(O)c(O)c1 (stereo unspecified) | 12.7* | -2.6 | 0.9 | -0.0739 | 6.9 | 9904* | 3836* | 8388*
CCNc1nc(SCC(=O)OC)nc(N2CCOCC2)n1 | 6.41* | 11.2 | 2.0 | -0.834 | 6.2 | 18868* | 1512 | 4012*
Nc1ccc(-c2nc3c(Cl)cc(N)cc3[nH]2)cc1 | -2.62* | 8.6 | -356.9 | 1.7 | 11.0 | . | . | .
Cc1ccc(-n2nc3c(c2NC(=O)c2c(-c4ccccc4Cl)noc2C)CSC3)cc1 | 4.57* | 2.3 | 4.6 | 3.03* | 16.3 | 4636 | 1496 | 2444
CCCSc1oc(-c2ccco2)nc1S(=O)(=O)c1ccccc1 | 17.1* | 3.1 | 1.5 | 0.636 | 3.1 | 14944* | 1692 | 4752*
Nc1ccc2nc(-c3ccc(N)c(Cl)c3)[nH]c2c1 | . | 6.0 | . | 0.0174 | . | . | . | .
OCc1cn(-c2ccccc2)nc1-c1ccc2c(c1)OCCO2 | 0.0452 | 3.6 | -15.6 | -1.02 | -0.7 | . | . | .
COc1cc(OC)cc(C(=O)Nc2ccccc2C(=O)N2CCCC2)c1 | . | -0.2 | . | 0.314 | . | . | . | .
NC(=O)c1cc(Cc2ccccc2)sc1NC(=O)c1ccco1 | 8.44* | 0.8 | -6.7 | -0.716 | 15.6 | 15080* | 1668 | 3656*
Nc1nc(-c2ccc(F)cc2)cc(C(F)(F)F)n1 | . | 0.5 | . | -0.0914 | . | . | . | .
COc1ccc(C2=NOC(C(=O)Nc3ccc(C)cc3)C2)cc1OC (stereo unspecified) | 20.8* | 6.1 | -13.0 | 0.719 | 3.0 | 20008* | 1748 | 6560*
CNC(=O)c1[nH]cnc1C(=O)Nc1ccc(C)cc1 | . | 1.0 | . | 0.229 | . | . | . | .
O=C1N/C(=N/c2ccccn2)SC1Cc1ccccc1 (stereo unspecified) | 4.55* | 2.4 | -4.8 | 0.00569 | 23.7 | 9704* | 1888 | 2576
COc1cc2c(cc1OC)-c1cc(NC3CCCC3)nc(=O)n1CC2 | 8.48* | -4.5 | -5.7 | 0.648 | 13.4 | 14200* | 1764 | 6808*
CC(C)Cn1nc(NC(=O)C2CCCO2)c2cc3ccccc3nc21 (stereo unspecified) | 11.7* | 1.6 | -19.5 | . | -1.8 | 16892* | . | 3072*
COc1ccc(-c2nc(C#N)c(N3CCC(C(N)=O)CC3)o2)cc1OC | . | 2.0 | . | -0.00581 | . | . | . | .
Cc1ccc(N2CC(C(=O)Nc3cc(C)on3)CC2=O)cc1 (stereo unspecified) | . | . | . | 0.155 | . | . | . | .
Clc1ccc(Cc2nc(-c3cccnc3)no2)cc1 | . | . | . | -0.554 | . | . | . | .
SMILES | D1 allo mod | Calb biofilm kill | MMP-13 inhibitor | hDAT+cocaine | AP complement | D1 mod confirm | D1 ag no DA | Isoprot counter
O=c1oc2ccccc2c2c1ncn2C1CCCCC1 | 7.4* | 4.5 | 2.3 | 0.045 | 27.6 | 20596* | 1756 | 4072*
COc1ccc(NC(=O)COn2nnc3ccc(Cl)cc32)cc1OC | -2.6* | 5.5 | -1.8 | 0.601 | 11.0 | . | . | .
Cn1c(=O)[nH]c(=O)c2c1nc(NC1CCCCC1)n2Cc1ccccc1 | 6.81* | 2.2 | 0.8 | 0.723 | 15.8 | 8436* | 1500 | 3656*
O=C1OC(c2ccc(Cl)cc2)/C(=C(/O)c2ccccc2)C1=O (stereo unspecified) | . | 12.5 | . | -0.146 | . | . | . | .
COC(=O)c1ccccc1NC(=O)c1cccc(NC(=O)CSCc2ccccc2)c1C | . | . | . | 0.264 | . | . | . | .
O=[N+]([O-])c1cc(Cl)cc(C2=NCCN2)c1 | . | 4.7 | . | -1.37 | . | . | . | .
Cc1ccc(-c2nc(-c3ccccc3)no2)cc1 | . | -3.3 | . | -0.182 | . | . | . | .
COc1cccc(C2=CC(c3cc(OC)ccc3OC)n3nnnc3N2)c1 (stereo unspecified) | 4.12* | -0.4 | -6.3 | . | 11.3 | 8488* | . | 3952*
O=C(Nc1ccc(F)cc1)N1CCOCC1 | 5.36* | 6.0 | 0.5 | -0.932 | 9.7 | 5328 | 1472 | 2160
CCn1c(SCC(=O)Nc2cc(C)on2)nc2c(c1=O)SC(C)C2 (stereo unspecified) | 6.2* | 2.8 | 2.5 | -1.09 | . | 6212* | 1608 | 2292
COc1ccc(N2CCN(Cc3nc4c(c(=O)n(C)c(=O)n4C)n3CCc3ccccc3)CC2)cc1 | 3.54* | 14.1 | 9.2 | -1.44 | 5.6 | 7060 | 1804 | 4156*
COC(=O)C1=C(C(=O)OC)[N+]2=C3N(C(=O)NC2(C)C)[C@H](CO)C[C@@]32c3ccccc3N(Cc3ccccc3)[C@@H]12 | . | . | . | 1.03 | . | . | . | .
CC1CCc2c(sc3ncnc(N4CCOCC4)c23)C1 (stereo unspecified) | 17.4* | 10.4 | . | 0.434 | 2.5 | 13928* | 1504 | 6256*
Cc1nnc(SCC(=O)N2c3ccccc3Sc3ccccc32)n1N | -0.103 | 4.2 | -6.3 | -0.016 | 19.2 | . | . | .
CCO[C@H]1OC(C(=O)NC2CC2)=C[C@@H](C2CC2)[C@@H]1CCCO | . | . | . | -0.573 | . | . | . | .
CC(C)(C)c1ccc(S(=O)(=O)N2CC(=O)Nc3ccccc32)cc1 | . | 4.2 | . | -0.271 | . | . | . | .
